ChEMBL document CHEMBL1125629, “Beta-substituted beta-phenylpropionyl chymotrypsins. Structural and stereochemical features in stable acyl enzymes” (J Med Chem, 1991)

Experiments:
[1] = Deacylation rate constant(Kd slow) was determined by proflavin displacement assay
In short: (§1)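 Proflavin displacement: ester 90 μM (from DMSO) added to α-chymotrypsin 90 μM and proflavin 9 μM (final) in 0.1 M phosphate pH 7.2 at 25 °C. Return of A466 was followed, and the slope of semilog absorbance versus time gave kd. Racemic esters gave biphasic curves yielding kd(fast) and kd(slow), and their ratio approximates deacylation enantioselectivity.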

[2] = kd ratio measured as the kd(fast)/kd(slow) values; assay type: ADME; in short: as §1
[3] = Deacylation rate constant(Kd fast) was determined by proflavin displacement assay; in short: as §1
[4] = Binding constant of the compound
[5] = Acylation rate constant was determined
[6] = Second order rate constant for acylation( ka/Ks); assay type: ADME
In short: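 Competitive substrate assay with α-chymotrypsin (25 nM, active-site titrated) in 0.1 M phosphate buffer pH 7.2, 25 °C. MeO-Suc-Ala-Ala-Pro-Phe pNA was at 128 μM with ester at 10–350 μM, DMSO present. A410 followed for up to 300 s, and k_obs came from semilog plots in triplicate. ka and KS were obtained from I0/k_obs versus I0 by Main's equation (KM 50 μM).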

| Kd [1] | Ratio [2] | Kd [3] | Ks [4] | Ka [5] | Ratio [6] | Structure (SMILES) |
| --- | --- | --- | --- | --- | --- | --- |
| 6e-05 s⁻¹ | 42 | 0.0025 s⁻¹ |  |  |  | CC(=O)CC(CC(=O)Oc1ccc([N+](=O)[O-])cc1)c1ccccc1 (stereo not given) |
| 0.000417 s⁻¹ | 1200 | 0.5 s⁻¹ |  |  |  | O=C(CC(NC(=O)c1ccccc1)c1ccccc1)Oc1ccc([N+](=O)[O-])cc1 (stereo not given) |
|  |  |  | 91 µM | 58 min⁻¹ | 11000 M⁻¹ s⁻¹ | CC(=O)C[C@@H](CC(=O)Oc1ccc(C#N)cc1)c1ccccc1 |
|  | 3 | 0.00287 s⁻¹ |  |  |  | C=C(C)C[C@@H](CC(=O)Oc1ccc([N+](=O)[O-])cc1)c1ccccc1 |
|  |  |  | 630 µM | 73 min⁻¹ | 2000 M⁻¹ s⁻¹ | CC(=O)C[C@H](CC(=O)Oc1ccc(C#N)cc1)c1ccccc1 |
| 8.3e-05 s⁻¹ | 180 | 0.015 s⁻¹ |  |  |  | O=CCC(CC(=O)Oc1ccc([N+](=O)[O-])cc1)c1ccccc1 (stereo not given) |
| 0.000105 s⁻¹ |  | 0.000105 s⁻¹ |  |  |  | O=C(CC(NC(=O)C(F)(F)F)c1ccccc1)Oc1ccc([N+](=O)[O-])cc1 (stereo not given) |
| 0.25 s⁻¹ |  | 0.25 s⁻¹ |  |  |  | O=C(CCc1ccccc1)Oc1ccc([N+](=O)[O-])cc1 |

The next lines start with the molecule.

| Structure (SMILES) | Kd [1] | Ratio [2] | Kd [3] | Ks [4] | Ka [5] | Ratio [6] |
| --- | --- | --- | --- | --- | --- | --- |
| C=C(C)C[C@H](CC(=O)Oc1ccc([N+](=O)[O-])cc1)c1ccccc1 | 0.00112 s⁻¹ | 3 |  |  |  |  |
| N#CCC(CC(=O)Oc1ccc([N+](=O)[O-])cc1)c1ccccc1 (stereo not given) | 0.000583 s⁻¹ | 257 | 0.15 s⁻¹ |  |  |  |
| C=C1C[C@H](c2ccccc2)CC(=O)O1 (stereo in doubt; 1 (R)) | 4.83e-05 s⁻¹ |  |  | 51 µM | 35 min⁻¹ | 12000 M⁻¹ s⁻¹ |
| COC(=O)CC(CC(=O)Oc1ccc([N+](=O)[O-])cc1)c1ccccc1 (stereo not given) | 0.0008 s⁻¹ | 49 | 0.039 s⁻¹ |  |  |  |
| CCC(=O)NC(CC(=O)Oc1ccc([N+](=O)[O-])cc1)c1ccccc1 (stereo not given) | 4.83e-05 s⁻¹ | 1500 | 0.0725 s⁻¹ |  |  |  |
| CC(=O)N[C@@H](CC(=O)Oc1ccc([N+](=O)[O-])cc1)c1ccccc1 | 0.00033 s⁻¹ | 785 | 0.0262 s⁻¹ |  |  |  |
| C=C1C[C@H](c2ccccc2)CC(=O)O1 (stereo in doubt; 1 (S)) |  | 59 | 0.00283 s⁻¹ | 8 µM | 17 min⁻¹ | 38000 M⁻¹ s⁻¹ |
| CC(C)CC(CC(=O)Oc1ccc([N+](=O)[O-])cc1)c1ccccc1 (stereo not given) | 0.0016 s⁻¹ |  | 0.0016 s⁻¹ |  |  |  |
| O=CNC(CC(=O)Oc1ccc([N+](=O)[O-])cc1)c1ccccc1 (stereo not given) | 0.00065 s⁻¹ | 92 | 0.0597 s⁻¹ |  |  |  |
| NC(=O)CC(CC(=O)Oc1ccc([N+](=O)[O-])cc1)c1ccccc1 (stereo not given) | 8.3e-05 s⁻¹ | 31 | 0.00257 s⁻¹ |  |  |  |
| O=C1CC(c2ccccc2)CC(=O)O1 | 0.0034 s⁻¹ |  | 0.0034 s⁻¹ |  |  |  |
| C=C(C)CC(CC(=O)Oc1ccc([N+](=O)[O-])cc1)c1ccccc1 (stereo not given) | 0.0027 s⁻¹ |  | 0.0027 s⁻¹ |  |  |  |
| CC(=O)OC(CC(=O)Oc1ccc([N+](=O)[O-])cc1)c1ccccc1 (stereo not given) | 0.00017 s⁻¹ | 7 | 0.00112 s⁻¹ |  |  |  |
| C=C(C)C[C@H](CC(=O)O)c1ccccc1 | 3.83e-05 s⁻¹ |  |  |  |  |  |
